{"data": "Measurements gathered from unrelated publications", "HSP90B1": "Endoplasmin (HSP90B1, Canis lupus familiaris, UniProt P41148)", "MTOR": "Serine/threonine-protein kinase mTOR (MTOR, Homo sapiens, UniProt P42345)", "SMARCA2 bromodomain": "SWI/SNF-related matrix-associated actin-dependent regulator of chromatin subfamily A member 2, bromodomain (SMARCA2, Homo sapiens, UniProt P51531)", "LYZ": "Lysozyme C (LYZ, Gallus gallus, UniProt P00698)", "note": "Each line is one published result; the experiments were not run side by side."}
{"Structure (SMILES)": "CC(=O)N[C@H]1[C@H](O[C@H]2[C@H](O)[C@@H](NC(C)=O)C(O)O[C@@H]2CO)O[C@H](CO)[C@@H](O[C@@H]2O[C@H](CO)[C@@H](O)[C@H](O)[C@H]2NC(C)=O)[C@@H]1O (some centres unmarked)", "target": "Chitotriosidase-1 (Homo sapiens, UniProt Q13231)", "effect on": "binding", "Kd [µM]": 3100}
{"Structure (SMILES)": "c1cncc(-c2cccc(Nc3nccc(NC4CCCCC4)n3)c2)c1", "target": "Non-receptor tyrosine-protein kinase TYK2, JH1 (TYK2, Homo sapiens, UniProt P29597)", "effect on": "binding", "method": "competition with immobilised ligand", "Kd [µM]": 0.35}
{"Structure (SMILES)": "O=P(O)(O)O[C@H]1[C@H](O)[C@@H](OP(=O)(O)O)[C@H](OP(=O)(O)O)[C@@H](OP(=O)(O)O)[C@H]1O", "target": "PREX1 (Homo sapiens, UniProt Q8TCU6)", "effect on": "binding", "method": "ITC", "Kd [µM]": 0.44}
{"Structure (SMILES)": "COC(=O)c1c(O)cc(O)c(Cl)c1CCC(=O)Nc1ccc(Br)cc1", "target": "HSP90B1", "effect on": "ligand displacement", "method": "FP", "Kd [µM]": 1.5}
{"Structure (SMILES)": "CCC(=O)N1CCC(C(=O)NCC(=O)N2CCN(c3nc(-c4cnc(N)nc4C(F)F)nc(N4CCOCC4)n3)CC2)CC1", "target": "MTOR", "effect on": "binding", "method": "competition with immobilised ligand", "Kd [µM]": 0.033}
{"Structure (SMILES)": "COCCOCCc1c(C)c2cc(OC)c(O)c(C=O)c2oc1=O", "target": "Serine/threonine-protein kinase/endoribonuclease IRE1 (Mus musculus, UniProt Q9EQY0, N772Y)", "effect on": "binding", "Kd [µM]": 0.84}
{"Structure (SMILES)": "C=CC(=O)N1CCC(C(=O)NCC(=O)N2CCN(c3nc(-c4cnc(N)nc4C(F)F)nc(N4CCOCC4)n3)CC2)CC1", "target": "MTOR", "effect on": "binding", "method": "competition with immobilised ligand", "Kd [µM]": 0.032}
{"Structure (SMILES)": "Cc1ncsc1-c1ccc(CNC(=O)[C@@H]2C[C@@H](O)CN2C(=O)[C@@H](NC(=O)C2(F)CC2)C(C)(C)C)c(OCCOCCOCCN2CCN(c3cc(-c4ccccc4O)nnc3N)CC2)c1", "target": "SMARCA2 bromodomain", "effect on": "binding", "method": "SPR", "Kd [µM]": 4.5}
{"Structure (SMILES)": "C=CC(=O)N1CCC(C(=O)N(C)CC(=O)N2CCN(c3nc(-c4cnc(N)nc4C(F)F)nc(N4CCOCC4)n3)CC2)CC1", "target": "MTOR", "effect on": "binding", "method": "competition with immobilised ligand", "Kd [µM]": 0.026}
{"Structure (SMILES)": "Cc1ncsc1-c1ccc(CNC(=O)[C@@H]2C[C@H](O)CN2C(=O)[C@@H](NC(=O)C2(F)CC2)C(C)(C)C)c(OCCOc2ccc(CN3CCN(c4cc(-c5ccccc5O)nnc4N)CC3)cc2)c1", "target": "SMARCA2 bromodomain", "effect on": "binding", "method": "SPR", "Kd [µM]": 1.1}
{"Structure (SMILES)": "O=C1OC2(c3ccc(O)cc3Oc3cc(O)ccc32)c2ccccc21", "target": "LYZ", "effect on": "binding", "method": "fluorescence", "Kd [µM]": 3.8}
{"Structure (SMILES)": "NC(=O)c1ccc(-c2nc(-c3ccc4c(c3)OCO4)c(-c3ccccn3)[nH]2)cc1", "target": "Epidermal growth factor receptor (EGFR, Homo sapiens, UniProt P00533)", "effect on": "binding", "Kd [µM]": "> 10"}
{"Structure (SMILES)": "Cc1cc2nc3c(=O)[nH]c(=O)nc-3n(C[C@H](O)[C@H](O)[C@H](O)COP(=O)(O)OP(=O)(O)OC[C@H]3O[C@@H](n4cnc5c(N)ncnc54)[C@H](O)[C@@H]3O)c2cc1C", "target": "DAZ-associated protein 1 (Homo sapiens, UniProt Q96EP5)", "effect on": "binding", "setting": "lysate", "Kd [µM]": 0.007}
{"Structure (SMILES)": "COC(=O)c1c(O)cc(O)c(Cl)c1CCC(=O)Nc1cccc(Cl)c1", "target": "HSP90B1", "effect on": "ligand displacement", "method": "FP", "Kd [µM]": 6.42}
{"Structure (SMILES)": "CC(=O)N[C@H]1[C@H](O[C@H]2[C@H](O)[C@@H](NC(C)=O)C(O)O[C@@H]2CO)O[C@H](CO)[C@@H](O[C@@H]2O[C@H](CO)[C@@H](O)[C@H](O)[C@H]2NC(C)=O)[C@@H]1O (some centres unmarked)", "target": "LYZ", "effect on": "binding", "pH": "pH 7.4", "Kd [µM]": 6.2}
{"Structure (SMILES)": "NCCS(=O)(=O)O", "target": "Cyclin-dependent kinase 6 (CDK6, Homo sapiens, UniProt Q00534)", "effect on": "binding", "Kd [µM]": 0.143}
{"Structure (SMILES)": "COC(=O)c1c(O)cc(O)c(Cl)c1CCC(=O)Nc1ccccn1", "target": "HSP90B1", "effect on": "ligand displacement", "method": "FP", "Kd [µM]": 0.82}
